Experimental data taken from the M2OR odorant receptor database.

What follows are compounds tested against T1, OR10G7 (Homo sapiens) (UniProt Q8NGN6). Settings: stereoisomer not certain.
T1 sequence (whole entry): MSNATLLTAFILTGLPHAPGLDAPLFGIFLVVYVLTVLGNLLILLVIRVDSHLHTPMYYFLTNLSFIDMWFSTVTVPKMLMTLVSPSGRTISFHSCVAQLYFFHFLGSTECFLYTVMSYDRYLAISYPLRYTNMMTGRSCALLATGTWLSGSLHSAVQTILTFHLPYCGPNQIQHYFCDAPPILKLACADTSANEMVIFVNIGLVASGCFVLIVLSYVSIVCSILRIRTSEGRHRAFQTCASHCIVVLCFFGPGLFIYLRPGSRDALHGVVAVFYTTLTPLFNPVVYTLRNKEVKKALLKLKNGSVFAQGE
Summary of the method: (§1)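 Transient luciferase assays in mammalian cell lines were common, though methods varied by source. The values come from published papers and their supplementary material, with extra details from the original authors when needed. Responsive refers to a measured signal the original authors judged statistically different from baseline, and non-responsive (inactive) to the remainder.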
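Also: active if original authors judged signal statistically different from baseline.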

Odorant receptor agonist call, inactive:
CCCCCCC=CCCC=O
CC1CCCCCCCCCCCCC(=O)C1 (stereo unspecified)
CCC1OC(=O)C(O)=C1C (stereo unspecified)
CCCCCC(=O)C(C)C(C)=O (stereo unspecified)
CC1=C(O)C(=O)C(C)O1 (stereo unspecified)
CC1=NC(C)C(C)S1 (stereo unspecified)
CCC1OC(C)=C(O)C1=O (stereo unspecified)
CCCC(S)CCOC(C)=O (stereo unspecified)
CCCCCC(S)C(C)CO (stereo unspecified)
CCCCC(S)C(C)CO (stereo unspecified)
CC(CO)CS (stereo unspecified)
CC(=O)c1c(C)c([N+](=O)[O-])c(C(C)(C)C)c([N+](=O)[O-])c1C
Cc1cnc(C)c(C)n1
CCC(S)C(C)CO (stereo unspecified)
CC1=C(O)C(=O)OC1C (stereo unspecified)

Each compound was assayed against T2, OR10G8 (Homo sapiens) (UniProt Q8NGN5). Settings: stereoisomer not certain.
T2 sequence (whole entry): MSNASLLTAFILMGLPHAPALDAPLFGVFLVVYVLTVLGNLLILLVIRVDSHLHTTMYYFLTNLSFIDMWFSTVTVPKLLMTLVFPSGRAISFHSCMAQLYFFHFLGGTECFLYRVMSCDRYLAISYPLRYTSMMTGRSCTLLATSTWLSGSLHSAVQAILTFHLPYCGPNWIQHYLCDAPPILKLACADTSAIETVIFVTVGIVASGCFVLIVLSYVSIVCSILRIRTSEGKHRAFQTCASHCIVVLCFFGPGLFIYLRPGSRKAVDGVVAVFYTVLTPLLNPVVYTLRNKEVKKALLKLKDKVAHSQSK
Summary of the method: as §1

Odorant receptor agonist call, inactive:
CCCCCCC=CCCC=O
CC1CCCCCCCCCCCCC(=O)C1 (stereo unspecified)
CCC1OC(=O)C(O)=C1C (stereo unspecified)
CCCCCC(=O)C(C)C(C)=O (stereo unspecified)
CC1=C(O)C(=O)C(C)O1 (stereo unspecified)
CC1=NC(C)C(C)S1 (stereo unspecified)
CCC1OC(C)=C(O)C1=O (stereo unspecified)
CCCC(S)CCOC(C)=O (stereo unspecified)
CCCCCC(S)C(C)CO (stereo unspecified)
CCCCC(S)C(C)CO (stereo unspecified)
CC(CO)CS (stereo unspecified)
CC(=O)c1c(C)c([N+](=O)[O-])c(C(C)(C)C)c([N+](=O)[O-])c1C
CCCCCCCCC(=O)O
Cc1cnc(C)c(C)n1
CCC(S)C(C)CO (stereo unspecified)
CC1=C(O)C(=O)OC1C (stereo unspecified)

Each compound was assayed against T3, OR10G9 (Homo sapiens) (UniProt Q8NGN4). Settings: stereoisomer not certain.
T3 sequence (whole entry): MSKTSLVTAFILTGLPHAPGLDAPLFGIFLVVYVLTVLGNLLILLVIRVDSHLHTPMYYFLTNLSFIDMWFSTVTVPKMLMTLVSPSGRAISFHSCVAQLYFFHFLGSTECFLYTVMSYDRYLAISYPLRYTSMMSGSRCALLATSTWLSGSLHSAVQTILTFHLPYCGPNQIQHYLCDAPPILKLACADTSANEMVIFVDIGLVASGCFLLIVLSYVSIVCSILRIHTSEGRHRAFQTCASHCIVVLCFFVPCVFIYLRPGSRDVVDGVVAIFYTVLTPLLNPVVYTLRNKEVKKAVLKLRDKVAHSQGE
Summary of the method: as §1

Odorant receptor agonist call, inactive:
CCCCCCC=CCCC=O
CC1CCCCCCCCCCCCC(=O)C1 (stereo unspecified)
CCC1OC(=O)C(O)=C1C (stereo unspecified)
CCCCCC(=O)C(C)C(C)=O (stereo unspecified)
CC1=C(O)C(=O)C(C)O1 (stereo unspecified)
CC1=NC(C)C(C)S1 (stereo unspecified)
CCC1OC(C)=C(O)C1=O (stereo unspecified)
CCCC(S)CCOC(C)=O (stereo unspecified)
CCCCCC(S)C(C)CO (stereo unspecified)
CCCCC(S)C(C)CO (stereo unspecified)
CC(CO)CS (stereo unspecified)
CC(=O)c1c(C)c([N+](=O)[O-])c(C(C)(C)C)c([N+](=O)[O-])c1C
Cc1cnc(C)c(C)n1
CCC(S)C(C)CO (stereo unspecified)
CC1=C(O)C(=O)OC1C (stereo unspecified)
